TRPC4 agonist = TRPC4 (mouse) channel activation; B-score at 10 µM; HEK293 TRPC4beta/mu-opioid, Fluo4 calcium fluorescence; active compounds read high; Q9QUQ5; hit rate 0.49% among 310,000;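 active = B-score above 5 SD of library B-scores, and initial fluorescence ratio not above library mean plus 5 SD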;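 note: positive B-score marks a calcium rise read as TRPC4 activation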
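Material: HEK293 stable line with TRPC4beta plus mu-opioid receptor; technique: Fluo4 calcium-sensitive dye fluorescence, kinetic, 1 Hz baseline; timing: Fluo4 dye loading 45 min at room temperature, 110 s recording; controls: assay buffer as low control, maximal DAMGO as high control; read-out: integrated baseline-normalised fluorescence ratio, converted to per-well B score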
TRPC4 potent = TRPC4 (mouse) allosteric potentiation; Q9QUQ5; HEK293 TRPC4beta/mu-opioid, DAMGO EC20, Fluo-4 Ca2+ flux; active compounds read high; B-score at 10 µM; hit rate 0.42% among 310,000; AID 2227;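 active = B-score of calcium response area above 5 SD of library B-scores, with initial fluorescence ratio within 5 SD of library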;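 note: B-score of integrated fluorescence ratio over time as area under calcium response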
TRPC4 block = inhibitors of mouse TRPC4 channel; Q9QUQ5; HEK293 TRPC4beta/mu-opioid, DAMGO-evoked Fluo4 calcium flux; active compounds read low; AID 2247; hit rate 0.39% among 300,000; B-score at 10 µM;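 active = B-score over 3 SD under the library average, no early fluorescence shift, positive overall ratio signal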
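Material: HEK293 cells with stable TRPC4beta plus mu-opioid receptor expression / Probe or stimulus: DAMGO in two steps, submaximal then maximal / Compound: single concentration per test compound / Technique: kinetic Fluo4 fluorescence imaging of calcium influx / Read-out: per-well B score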
TRPC6 inh = blocks the mouse TRPC6 cation channel; Q61143; HEK293-TRPC6, membrane potential dye, ACh-evoked depolarization; active compounds read low; B-score at 10 µM; hit rate 1.1% among 310,000; AID 2553;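 active = B-score under library mean minus 3 SD, initial fluorescence not abnormally high, positive integrated signal ratio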;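 note: B-score derived from integrated fluorescence ratio over the kinetic read; more negative B-score means stronger inhibition of depolarization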
Target sequence (Q61143 whole entry, looked up): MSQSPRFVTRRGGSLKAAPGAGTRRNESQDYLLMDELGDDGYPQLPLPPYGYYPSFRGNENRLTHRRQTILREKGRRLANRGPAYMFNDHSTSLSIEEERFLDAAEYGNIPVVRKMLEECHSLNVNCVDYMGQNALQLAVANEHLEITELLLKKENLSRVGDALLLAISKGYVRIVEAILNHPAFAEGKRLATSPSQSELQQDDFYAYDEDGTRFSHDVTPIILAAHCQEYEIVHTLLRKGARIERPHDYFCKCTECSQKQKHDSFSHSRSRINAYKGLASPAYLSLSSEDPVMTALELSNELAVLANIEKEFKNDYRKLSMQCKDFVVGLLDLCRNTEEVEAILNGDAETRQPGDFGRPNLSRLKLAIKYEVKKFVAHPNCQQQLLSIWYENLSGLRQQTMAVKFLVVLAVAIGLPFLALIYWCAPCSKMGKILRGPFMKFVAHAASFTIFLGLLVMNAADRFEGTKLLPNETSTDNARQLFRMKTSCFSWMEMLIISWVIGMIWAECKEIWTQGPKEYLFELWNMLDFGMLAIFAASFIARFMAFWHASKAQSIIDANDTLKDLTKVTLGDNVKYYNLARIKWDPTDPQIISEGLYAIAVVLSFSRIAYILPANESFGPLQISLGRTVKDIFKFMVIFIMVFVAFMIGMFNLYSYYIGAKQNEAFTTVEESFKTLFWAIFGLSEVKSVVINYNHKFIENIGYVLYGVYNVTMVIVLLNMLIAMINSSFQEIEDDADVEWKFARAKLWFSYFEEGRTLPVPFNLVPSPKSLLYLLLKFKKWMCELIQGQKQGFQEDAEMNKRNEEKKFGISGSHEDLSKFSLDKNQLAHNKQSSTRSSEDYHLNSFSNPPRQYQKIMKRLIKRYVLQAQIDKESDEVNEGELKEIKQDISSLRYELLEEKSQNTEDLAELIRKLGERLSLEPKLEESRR
TRPC6 act = activates the mouse TRPC6 cation channel; Q61143; HEK293-TRPC6 membrane potential dye fluorescence; active compounds read high; B-score at 10 µM; hit rate 0.13% among 310,000; AID 2550;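 active = B-score of the integrated fluorescence ratio above library mean plus 3 SD, and starting fluorescence ratio within library mean plus 5 SD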;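 note: higher score means more depolarization so channel activation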
TRPC4 sel inh 2 = second check of whether TRPC6 inhibitors also affect mouse TRPC4. shares compounds with TRPC6 inh. HEK293 TRPC4/MOR, membrane potential dye fluorescence; channel activated by saturating DAMGO dose. inhibition, % at 10 µM. hit rate 42% among 920. AID 2776;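 active = compounds whose fluorescence signal differed from control wells by over 3 SD, either direction, in both duplicate plates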
TRPC4 spec = tests whether TRPC6 inhibitors also affect mouse TRPC4; hit rate 61% among 920; HEK293 TRPC4/mu-opioid, membrane potential fluorescence; AID 2777; activity change, negative = inhibition, % at 10 µM; shares compounds with TRPC6 inh;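 active = rise or fall in signal beyond 3 SD of buffer-only wells in both replicate plates, either sign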;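 note: integrated kinetic ratio of fluorescence range over baseline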
HEK293 MPD ctr 2-1 = second counter-screen for TRPC6 inhibitors: parental HEK293 cells; shares compounds with TRPC6 inh; parental HEK293 membrane potential dye fluorescence; maximal acetylcholine challenge after compound addition; signal change vs control, % at 10 µM; hit rate 31% among 920; AID 2779;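 active = membrane potential signal moving either way by over 3 SD of the maximum-effect control, in both duplicate plates, meaning non-specific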
HEK293 MPD ctr-1 = counter-screen for TRPC6 inhibitors: effect in parental HEK293 cells; shares compounds with TRPC6 inh; parental HEK293 membrane potential dye fluorescence; membrane potential signal change, % at 10 µM; hit rate 60% among 920;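 active = membrane potential signal shifting up or down by more than 3 SD of buffer-only wells, on both duplicate plates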
HEK293 MPD ctr-2 = parental HEK293 nonspecific activity of TRPC6 modulators | membrane potential signal change, % at 10 µM | hit rate 51% among 2,400 | membrane potential dye fluorescence | shares compounds with TRPC6 inh;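 active = membrane potential signal moves up or down beyond 5 SD from buffer-only wells, on both duplicate plates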
HEK293 MPD ctr 2-2 = second counter-screen for TRPC6 modulators: effect in parental HEK293 cells. membrane potential dye fluorescence; after compound, maximal acetylcholine stimulation. AID 488926. inhibition, % at 10 µM. shares compounds with TRPC6 inh. hit rate 14% among 2,400;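 active = membrane potential signal drops by more than 5 SD from the mean control signal, in both duplicate plates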;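 note: plate controls were acetylcholine ECmax control wells for no effect and buffer only wells for full effect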
TRPC4/MOR mod = selectivity of TRPC6 modulators against mouse TRPC4; shares compounds with TRPC6 inh; HEK293 TRPC4/mu-opioid, membrane potential fluorescence; percent change from control (negative = decrease, positive = increase), % at 10 µM; hit rate 69% among 2,400; AID 488927;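 active = membrane potential signal moved up or down beyond 5 SD of buffer control wells, in both duplicate plates, actives on both sides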;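 note: plate controls were assay buffer wells for no effect and DAMGO maximal-effect wells for full effect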
TRPC4 ctr inh 2 = second check of whether TRPC6 modulators also affect mouse TRPC4; HEK293 TRPC4/mu-opioid, membrane potential dye fluorescence; stimulated with maximal-effect DAMGO; AID 488928; inhibition, % at 10 µM; shares compounds with TRPC6 inh; hit rate 55% among 2,400;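 active = drop in membrane potential signal beyond 5 SD of the control wells in both duplicate plates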;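 note: TRPC4 counter screen for TRPC6 hits run under conditions tuned for TRPC6 not TRPC4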
TRPC6 block conf = confirmation of mouse TRPC6 inhibitors; shares compounds with TRPC6 inh; HEK293-TRPC6, membrane potential dye, ACh-evoked depolarization; inhibition, % at 10 µM; hit rate 43% among 3,300;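 active = fluorescence ratio falls more than 5 SD below the full-stimulation control mean, in both duplicate runs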;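 note: integrated fluorescence ratio of peak minus minimum over baseline after agonist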
TRPC6 act conf = confirmation of mouse TRPC6 activators | shares compounds with TRPC6 inh | activation, % at 10 µM | hit rate 11% among 2,800 | HEK293-TRPC6 membrane potential dye fluorescence, FDSS;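 active = ratio signal rise beyond 5 SD above unstimulated control wells' mean, seen in both duplicate runs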;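 note: plate controls were buffer EC0 wells for no effect and acetylcholine ECmax response for full effect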
Numbers without * were called inactive; i = inactive; / = not tested or not shown. This is a sample that favours compounds with a hit; in the whole collection about 2.3% have one here.

SMILES | TRPC4 agonist | TRPC4 potent | TRPC4 block | TRPC6 inh | TRPC6 act | HEK293 MPD ctr-2 | HEK293 MPD ctr 2-2 | TRPC4/MOR mod | TRPC4 ctr inh 2 | TRPC6 block conf | TRPC6 act conf | others
Cc1cc(C(=O)N/N=C/c2c(C)[nH]n(-c3ccccc3)c2=O)n[nH]1 | i | i | i | -7.91* | i | / | / | / | / | i | i | TRPC4 sel inh 2=i;TRPC4 spec=-23.2%*;HEK293 MPD ctr 2-1=i;HEK293 MPD ctr-1=-328.0%*
COC(=O)C1(C)NC(c2ccc(OC)cc2)C2C(=O)N(c3ccccc3)C(=O)C21 (stereo unspecified) | i | i | i | -7.78* | i | / | / | / | / | i | i | TRPC4 sel inh 2=i;TRPC4 spec=i;HEK293 MPD ctr 2-1=i;HEK293 MPD ctr-1=i
CCCN(CCC)CCCNC(=S)Nc1ccc2nc(N3CCN(CC)CC3)cc(C)c2c1 | i | i | i | i | i | / | / | / | / | / | /
CCOC(=O)c1c(CN2CCN(C)CC2)n(C)c2cc(Br)c(OC)cc12 | i | i | i | -5.49* | i | -113.0%* | i | -21.5%* | 72.0%* | 44.0%* | i
Cc1cc(Cl)ccc1C(=O)C1CCCN(C(=O)c2cscn2)C1 (stereo unspecified) | i | i | i | i | i | / | / | / | / | / | /
O=C(CCS(=O)(=O)c1ccccc1)NCCS(=O)(=O)c1ccccc1 | i | i | i | i | i | / | / | / | / | / | /
CCc1noc(C)c1C(=O)NNC(=O)COc1ccc(C)c(C)c1 | i | i | i | i | i | / | / | / | / | / | /
COc1ccc(CCNC(=O)c2cc3c(cc2Cl)N2CCCCCC2=NS3(=O)=O)cc1 | i | i | i | i | i | / | / | / | / | / | /
CCOC(=O)c1cnc2ccc(C(=O)OC)cc2c1Nc1ccc(C(=O)O)cc1 | i | i | i | -5.18* | i | -247.5%* | i | -37.0%* | 43.0%* | i | i
CC(=O)Nc1ccc(CN2CCN(C3CCCC3)C(CCO)C2)cc1 (stereo unspecified) | i | i | i | -6.89* | i | / | / | / | / | i | i | TRPC4 sel inh 2=i;TRPC4 spec=i;HEK293 MPD ctr 2-1=i;HEK293 MPD ctr-1=i
O=C(Nc1ccc(S(=O)(=O)NCc2ccccc2)cc1)Nc1ccc2c(c1)OCO2 | i | i | i | i | i | / | / | / | / | / | /
Cc1cc(-n2cccn2)ccc1CN1CCN(CC(C)C)C(CCO)C1 (stereo unspecified) | i | i | i | -8.35* | i | / | / | / | / | 57.5%* | i | TRPC4 sel inh 2=i;TRPC4 spec=4.3%*;HEK293 MPD ctr 2-1=26.5%*;HEK293 MPD ctr-1=5.6%*
Cc1cc(C)cc(N(CCC#N)C(=O)COC(=O)C2CCN(c3ccc(C(F)(F)F)cn3)CC2)c1 | i | i | i | -6.42* | i | i | i | 13.5%* | i | i | i
CCOC(=O)c1c(NC(=O)CSc2nnc(C)c(=O)[nH]2)sc(C)c1-c1ccc(C)cc1 | i | i | i | i | 13.7* | 136.5%* | i | 36.0%* | i | i | 86.0%*
Cc1cccn2c(=O)c3cc(C(=O)NCCN4CCOCC4)c(=N)n(CCc4ccccc4)c3nc12 | i | i | i | -5.45* | i | i | 103.5%* | i | 52.5%* | i | i
Cc1ccc(S(=O)(=O)/N=C2/NC(=O)/C(=C/c3ccc(Br)o3)S2)cc1 | i | i | i | i | i | / | / | / | / | / | /
O=C(Nc1cccnc1)C1CCC(CNS(=O)(=O)c2cccc3nsnc23)CC1 (stereo unspecified) | i | i | i | i | i | / | / | / | / | / | /
O=C(N1CCCC1)C12CC3CCC(CC(C3)C1)C2 | i | i | i | i | i | / | / | / | / | / | /
O=C(N=Nc1c(O)[nH]c2ccc(Cl)cc12)c1cc(-c2cccs2)nc2ccccc12 | i | i | i | -5.68* | i | i | i | i | i | i | i
Cc1ccccc1NC(=O)Cn1nnc(S(=O)(=O)c2ccc(C(C)(C)C)cc2)c1N | i | i | i | i | i | / | / | / | / | / | /
CCSC(C)CC1C/C(=N/O)c2c(CC)noc2C1 (stereo unspecified) | i | i | i | i | i | / | / | / | / | / | /
NC(=O)c1nnn(-c2nonc2N)c1-c1ccc([N+](=O)[O-])cc1 | i | i | i | i | i | / | / | / | / | / | /
CC(C)c1ccc(NC(=O)c2ccc(NC3=NC4CS(=O)(=O)CC4S3)cc2)cc1 (stereo unspecified) | i | i | i | i | i | / | / | / | / | / | /
CC(C)COc1cccc(-c2cc(C(=O)N/N=C/c3ccncc3)c3ccccc3n2)c1 | i | i | i | i | i | / | / | / | / | / | /
Brc1cccc(-c2nc3cccnc3nc2-c2cccc(Br)c2)c1 | i | i | i | i | i | / | / | / | / | / | /
SMILES | TRPC4 agonist | TRPC4 potent | TRPC4 block | TRPC6 inh | TRPC6 act | HEK293 MPD ctr-2 | HEK293 MPD ctr 2-2 | TRPC4/MOR mod | TRPC4 ctr inh 2 | TRPC6 block conf | TRPC6 act conf | others
COC(=O)c1ccc(CNC(=O)C23CC4CC(CC(C4)C2)C3)cc1 | i | i | i | i | i | / | / | / | / | / | /
COCCN(C(=O)Cn1nnc2ccccc21)C(C(=O)NC1CCCC1)c1cccc(OC)c1OC (stereo unspecified) | i | i | i | i | i | / | / | / | / | / | /
O=C(O)c1ccc(N/N=C/C2=C(N3CCOCC3)C(=C\c3ccccc3)/CC2)cc1 | 51* | i | i | i | 22.1* | 856.5%* | i | 191.0%* | i | i | 350.5%*
CC(=O)c1cccc(Nc2cc(C)nc3c(C)cc(C)cc23)c1 | i | i | -6* | -5.75* | i | -102.0%* | 75.5%* | -21.5%* | 65.0%* | 56.5%* | i
COc1cc(Nc2c3ccccc3nc3ccccc23)cc(OC)c1OC | i | i | i | -7.07* | i | -132.5%* | i | -37.5%* | 60.0%* | i | i
Cc1cc(C(=O)N/N=C/c2cc(N=Nc3ccccc3)ccc2O)n[nH]1 | i | i | i | -5.89* | i | i | i | i | i | i | i

High-throughput results deposited in PubChem BioAssay by Johns Hopkins Ion Channel Center.
